What all share (design): species or system Homo sapiens
Substrate in data set [1]: COc1ccc2nc3c(n2c1)C(=O)C(=O)c1ccccc1-3
Kind of data set: (§1) Activity of NADPH:cytochrome P-450R (unknown origin) assessed as NADPH oxidation by spectrophotometric analysis. The gist of the method: (§2)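 Initial rates of enzymatic reduction measured at varied compound concentrations with NADPH fixed at 150 µM. Reactivity expressed as apparent second-order k_cat/K_m, taken as the efficiency of reduction by the reduced free enzyme (ping-pong scheme).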

Substrate in data set [2]: Cc1ccc2nc3c(n2c1)C(=O)C(=O)c1ccccc1-3
Described as §1. Summed up: as §2

Substrate in data set [3]: Cc1cccn2c3c(nc12)-c1ccccc1C(=O)C3=O
The description is as §1. The gist of the method:
as §2

Substrate in data set [4]: Cc1ccn2c3c(nc2c1)-c1ccccc1C(=O)C3=O
The description is as §1. The gist of the method: as §2

Substrate in data set [5]: O=C1C(=O)c2c(nc3ccc(Br)cn23)-c2ccccc21
The data set is described as §1. Summed up:
as §2

Substrate in data set [6]: O=C1C(=O)c2c(nc3ccc(C(F)(F)F)cn23)-c2ccccc21
The data set is described as §1. The gist of the method: as §2

Substrate in data set [7]: O=C1C(=O)c2c(nc3ccc(Cl)cn23)-c2ccccc21
The description is as §1. The gist of the method: as §2

Substrate in data set [8]: O=C1C(=O)c2c(nc3ccc(F)cn23)-c2ccccc21
The description is as §1. Summed up: as §2

Substrate in data set [9]: O=C1C(=O)c2c(nc3ccc([N+](=O)[O-])cn23)-c2ccccc21
The description is as §1. The gist of the method: as §2

Substrate in data set [10]: O=C1C(=O)c2c(nc3ccc4ccccc4n23)-c2ccccc21
The data set is described as §1. Summed up:
as §2

Substrate in data set [11]: O=C1C(=O)c2c(nc3ccccn23)-c2ccc([N+](=O)[O-])cc21
The data set is described as §1. The gist of the method:
as §2

Substrate in data set [12]: O=C1C(=O)c2c(nc3ccccn23)-c2ccccc21
The data set is described as §1. Summed up: as §2

Substrate in data set [13]: O=C1C(=O)c2c(nc3ncccn23)-c2ccccc21
Described as §1. The gist of the method:
as §2

B1: NADPH--cytochrome P450 reductase (Homo sapiens) (protein)
chain: MGDSHVDTSSTVSEAVAEEVSLFSMTDMILFSLIVGLLTYWFLFRKKKEEVPEFTKIQTLTSSVRESSFVEKMKKTGRNIIVFYGSQTGTAEEFANRLSKDAHRYGMRGMSADPEEYDLADLSSLPEIDNALVVFCMATYGEGDPTDNAQDFYDWLQETDVDLSGVKFAVFGLGNKTYEHFNAMGKYVDKRLEQLGAQRIFELGLGDDDGNLEEDFITWREQFWPAVCEHFGVEATGEESSIRQYELVVHTDIDAAKVYMGEMGRLKSYENQKPPFDAKNPFLAAVTTNRKLNQGTERHLMHLELDISDSKIRYESGDHVAVYPANDSALVNQLGKILGADLDVVMSLNNLDEESNKKHPFPCPTSYRTALTYYLDITNPPRTNVLYELAQYASEPSEQELLRKMASSSGEGKELYLSWVVEARRHILAILQDCPSLRPPIDHLCELLPRLQARYYSIASSSKVHPNSVHICAVVVEYETKAGRINKGVATNWLRAKEPAGENGGRALVPMFVRKSQFRLPFKATTPVIMVGPGTGVAPFIGFIQERAWLRQQGKEVGETLLYYGCRRSDEDYLYREELAQFHRDGALTQLNVAFSREQSHKVYVQHLLKQDREHLWKLIEGGAHIYVCGDARNMARDVQNTFYDIVAELGAMEHAQAVDYIKKLMTKGRYSLDVWS
In general, kcat/Km refers to the second-order rate constant that governs catalysis at low substrate concentration. Take B1: the kcat/Km in data set [1] stood at 2.9e+07 M⁻¹ s⁻¹; in [2], 8.9e+06 M⁻¹ s⁻¹; in [3], 1.3e+07 M⁻¹ s⁻¹; in data set [4], 1.4e+07 M⁻¹ s⁻¹; in data set [5], 3.7e+07 M⁻¹ s⁻¹; in data set [6], 3.5e+07 M⁻¹ s⁻¹. The kcat/Km in data set [7] was 5.4e+07 M⁻¹ s⁻¹; in data set [8], 2.4e+07 M⁻¹ s⁻¹; in data set [9] it was 5.9e+07 M⁻¹ s⁻¹; in data set [10] it was 5.6e+06 M⁻¹ s⁻¹; in data set [11], 7.2e+07 M⁻¹ s⁻¹; in data set [12], 3.1e+07 M⁻¹ s⁻¹. Further, in [13], the kcat/Km was found to be 3.4e+07 M⁻¹ s⁻¹.

The values above are taken from ChEMBL document CHEMBL3763095, “Naphtho[1',2':4,5]imidazo[1,2-a]pyridine-5,6-diones: Synthesis, enzymatic reduction and cytotoxic activity” (Bioorg Med Chem Lett, 2016).
